Results: ChEMBL document CHEMBL3600299, “Identification of alpha-substituted acylamines as novel, potent, and orally active mGluR5 negative allosteric modulators” (Bioorg Med Chem Lett, 2015)
Activity calls are given as the source filed them.

What was measured:
[1] = target: T1, Metabotropic glutamate receptor 5 (Homo sapiens, UniProt P41594); assay: Negative allosteric modulator activity against human mGluR5 expressed in HEK293 cells assessed as inhibition of glutamate-induced inositol phosphate accumulation by IP-one HTRF assay; assay type: functional, cell-based
Summary of the method: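 HEK293 cells stably expressing human mGluR5 incubated 60 min with 2.5 lmol/L glutamate, with or without compound. Glutamate-induced inositol phosphate (IP1) accumulation read by IP-One HTRF kit.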
Target sequence in this assay (P41594 whole entry): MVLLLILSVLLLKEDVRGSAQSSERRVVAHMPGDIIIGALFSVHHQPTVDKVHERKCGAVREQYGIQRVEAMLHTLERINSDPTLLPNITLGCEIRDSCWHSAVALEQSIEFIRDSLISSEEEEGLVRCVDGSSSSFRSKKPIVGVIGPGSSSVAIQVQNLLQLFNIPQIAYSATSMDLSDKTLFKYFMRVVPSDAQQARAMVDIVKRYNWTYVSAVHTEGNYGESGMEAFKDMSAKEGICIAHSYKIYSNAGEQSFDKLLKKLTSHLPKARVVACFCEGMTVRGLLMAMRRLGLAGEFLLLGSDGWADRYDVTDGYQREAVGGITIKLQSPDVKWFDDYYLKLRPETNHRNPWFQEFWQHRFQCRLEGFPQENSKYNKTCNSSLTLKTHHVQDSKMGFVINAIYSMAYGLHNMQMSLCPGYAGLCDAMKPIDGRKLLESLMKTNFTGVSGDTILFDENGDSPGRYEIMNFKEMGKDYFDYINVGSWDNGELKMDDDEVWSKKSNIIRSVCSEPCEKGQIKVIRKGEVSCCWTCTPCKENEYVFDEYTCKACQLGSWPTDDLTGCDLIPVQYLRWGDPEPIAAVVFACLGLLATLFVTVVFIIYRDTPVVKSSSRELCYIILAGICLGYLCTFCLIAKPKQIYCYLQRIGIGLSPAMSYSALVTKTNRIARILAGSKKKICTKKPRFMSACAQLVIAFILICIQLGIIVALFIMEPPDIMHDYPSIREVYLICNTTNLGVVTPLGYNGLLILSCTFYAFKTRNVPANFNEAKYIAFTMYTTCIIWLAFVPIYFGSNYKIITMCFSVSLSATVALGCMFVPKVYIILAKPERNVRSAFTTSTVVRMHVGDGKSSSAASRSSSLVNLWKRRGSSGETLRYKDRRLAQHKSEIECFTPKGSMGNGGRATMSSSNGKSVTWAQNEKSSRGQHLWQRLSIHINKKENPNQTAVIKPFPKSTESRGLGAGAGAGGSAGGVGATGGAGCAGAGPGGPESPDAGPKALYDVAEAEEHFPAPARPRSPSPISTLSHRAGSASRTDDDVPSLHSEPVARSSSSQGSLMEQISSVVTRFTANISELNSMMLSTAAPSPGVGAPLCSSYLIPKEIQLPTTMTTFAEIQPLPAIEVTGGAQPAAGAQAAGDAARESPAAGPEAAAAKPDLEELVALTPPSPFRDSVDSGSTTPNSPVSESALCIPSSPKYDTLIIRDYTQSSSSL

[2] = target: T1, Metabotropic glutamate receptor 5; assay: Negative allosteric modulator activity against human mGluR5 expressed in HEK293 cells assessed as inhibition of glutamate-induced inositol phosphate accumulation at 100 nM by IP-one HTRF assay; assay type: functional, cell-based
Target sequence in this assay (P41594 21-1212 limits assumed): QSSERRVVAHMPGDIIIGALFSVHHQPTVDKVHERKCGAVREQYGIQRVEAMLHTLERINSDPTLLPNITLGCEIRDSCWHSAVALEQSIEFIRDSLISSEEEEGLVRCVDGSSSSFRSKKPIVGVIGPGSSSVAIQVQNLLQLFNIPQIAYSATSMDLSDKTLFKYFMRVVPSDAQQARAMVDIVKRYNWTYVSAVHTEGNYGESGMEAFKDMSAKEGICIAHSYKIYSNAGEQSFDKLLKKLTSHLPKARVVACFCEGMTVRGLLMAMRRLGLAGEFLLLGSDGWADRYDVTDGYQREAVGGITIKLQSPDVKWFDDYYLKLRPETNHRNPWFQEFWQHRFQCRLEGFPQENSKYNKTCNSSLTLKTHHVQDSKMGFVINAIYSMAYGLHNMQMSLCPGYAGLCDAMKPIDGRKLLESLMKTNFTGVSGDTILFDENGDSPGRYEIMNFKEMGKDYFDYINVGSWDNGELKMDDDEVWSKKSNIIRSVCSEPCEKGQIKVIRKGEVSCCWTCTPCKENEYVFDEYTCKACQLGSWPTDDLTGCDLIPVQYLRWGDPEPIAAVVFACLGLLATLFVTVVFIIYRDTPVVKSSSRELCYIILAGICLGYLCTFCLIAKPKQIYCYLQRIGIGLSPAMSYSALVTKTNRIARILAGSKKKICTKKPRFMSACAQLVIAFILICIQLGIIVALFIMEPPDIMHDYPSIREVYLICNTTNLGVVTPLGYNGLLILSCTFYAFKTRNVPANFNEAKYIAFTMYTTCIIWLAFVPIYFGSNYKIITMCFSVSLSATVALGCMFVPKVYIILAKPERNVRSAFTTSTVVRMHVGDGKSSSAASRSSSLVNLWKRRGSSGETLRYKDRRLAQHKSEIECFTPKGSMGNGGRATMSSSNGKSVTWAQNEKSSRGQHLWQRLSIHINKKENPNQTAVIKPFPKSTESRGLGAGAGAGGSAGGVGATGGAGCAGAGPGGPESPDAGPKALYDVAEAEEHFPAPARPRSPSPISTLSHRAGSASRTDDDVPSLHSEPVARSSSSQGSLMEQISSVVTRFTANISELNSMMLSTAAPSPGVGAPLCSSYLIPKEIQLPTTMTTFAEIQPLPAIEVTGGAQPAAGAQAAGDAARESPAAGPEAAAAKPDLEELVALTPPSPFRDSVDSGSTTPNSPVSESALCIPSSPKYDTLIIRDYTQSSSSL

Mus musculus [3] = assay: Effect on basal rectal temperature in mouse model of stress-induced hyperthermia at 0.1 to 1 mg/kg, po dosed 1 hr before first rectal temperature measurement; assay type: ADME, organism-based; settings: in vivo
Summary of the method: (§1)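 Mice dosed orally with test article in 0.5% methylcellulose vehicle 1 h before first rectal temperature (T1); second rectal temperature (T2) taken 10 min after T1. Basal temperature from T1; SIH response defined as T2–T1. Mean ± SEM, n = 10 per group; one-tailed Williams' test vs vehicle, p <0.025.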

Mus musculus [4] = assay: Anxiolytic-like activity in mouse model of stress-induced hyperthermia assessed as reduction in stress-induced hyperthermia response at 1 mg/kg, po dosed 1 hr before first rectal temperature measurement; assay type: functional, organism-based; summary of the method: as §1

SMILES	IC50 [1]	further results
COC[C@H](NC(=O)c1nccs1)c1cnc(Nc2ccc(C)nc2)c(Cl)c1	55.9 nM	
CCC[C@@H](NC(=O)c1ccccc1)c1cnc(Nc2ccc(C)nc2)c(Cl)c1		inhibition [2]: 30%
Cc1ccc(Nc2ncc([C@@H](Cc3ccccc3)NC(=O)c3nccs3)cc2Cl)cn1	55.5 nM	
CCC[C@@H](NC(=O)c1ncco1)c1cnc(Nc2ccc(C)nc2)c(Cl)c1	42.2 nM	
CCC[C@@H](NC(=O)c1ncc(C)s1)c1cnc(Nc2ccc(C)nc2)c(Cl)c1		inhibition [2]: 49%
Cc1ccc(Nc2ncc([C@H](NC(=O)c3nccs3)C3CCCCC3)cc2Cl)cn1	37.8 nM	
Cc1ccc(Nc2ncc([C@@H](NC(=O)c3nccs3)C(C)C)cc2Cl)cn1	1050 nM	
CCC[C@@H](NC(=O)c1nccs1)c1cnc(Nc2cccnc2)c(Cl)c1	71.4 nM	
CCC[C@@H](NC(=O)c1nccs1)c1cnc(Nc2cnc(C)s2)c(Cl)c1	60 nM	
Cc1ccc(Nc2ncc([C@@H](NC(=O)c3nccs3)C3CCC3)cc2Cl)cn1	> 1000 nM	
CC[C@H](NC(=O)c1nccs1)c1cnc(Nc2ccc(C)nc2)c(Cl)c1	> 1000 nM	
CCC[C@@H](NC(=O)c1nccs1)c1cnc(Nc2cnc(C)nc2)c(Cl)c1	43.9 nM	
CCC[C@@H](NC(=O)c1nccs1)c1cnc(Nc2ccc(C(F)(F)F)nc2)c(Cl)c1		inhibition [2]: 31%
CCC[C@H](NC(=O)c1nccs1)c1cnc(Nc2ccc(C)nc2)c(Cl)c1	978 nM	
CCCN(Cc1cnc(Nc2ccc(C)nc2)c(Cl)c1)C(=O)c1nccs1	584 nM	
Cc1ccc(Nc2ncc(C3CCCN3C(=O)c3nccs3)cc2Cl)cn1 (stereo not given)	182 nM	

Continued by falling IC50 [1], values first:

IC50 [1]	SMILES	further results
31.2 nM	CCC[C@@H](NC(=O)c1cscn1)c1cnc(Nc2ccc(C)nc2)c(Cl)c1	
30.9 nM	Cc1ccc(Nc2ncc([C@H](NC(=O)c3nccs3)C(C)(C)C)cc2Cl)cn1	
30.9 nM	CCCC[C@@H](NC(=O)c1nccs1)c1cnc(Nc2ccc(C)nc2)c(Cl)c1	
28.7 nM	CCCC(NC(=O)c1nccs1)c1cnc(Nc2ccc(C)nc2)c(Cl)c1 (stereo not given)	
27.8 nM	CCC[C@@H](NC(=O)c1ccccn1)c1cnc(Nc2ccc(C)nc2)c(Cl)c1	
23.3 nM	CCC[C@@H](NC(=O)c1cocn1)c1cnc(Nc2ccc(C)nc2)c(Cl)c1	
16.6 nM	Cc1ccc(Nc2ncc([C@H](NC(=O)c3nccs3)C3CCCC3)cc2Cl)cn1	
15.4 nM	CC[C@@H](NC(=O)c1nccs1)c1cnc(Nc2ccc(C)nc2)c(Cl)c1	
13.3 nM	CCC[C@@H](NC(=O)c1nccs1)c1cnc(Nc2ccc(OC)nc2)c(Cl)c1	
12.8 nM	CCC[C@@H](NC(=O)c1nccs1)c1cnc(Nc2ccc(F)nc2)c(Cl)c1	
10 nM	CCC[C@@H](NC(=O)c1nc(C)cs1)c1cnc(Nc2ccc(C)nc2)c(Cl)c1	
9.7 nM	Cc1ccc(Nc2ncc([C@H](NC(=O)c3nccs3)C3CC3)cc2Cl)cn1	
9.3 nM	Cc1ccc(Nc2ncc([C@H](NC(=O)c3nccs3)C3CCC3)cc2Cl)cn1	
8.8 nM	C/C=C/C[C@@H](NC(=O)c1nccs1)c1cnc(Nc2ccc(C)nc2)c(Cl)c1	
8.2 nM	CCC[C@@H](NC(=O)c1nccs1)c1cnc(Nc2ccc(C)nc2)c(Cl)c1	
7.5 nM	Cc1ccc(Nc2ncc([C@H](NC(=O)c3nccs3)C(C)C)cc2Cl)cn1	
2.4 nM	C=CC[C@@H](NC(=O)c1nccs1)c1cnc(Nc2ccc(C)nc2)c(Cl)c1	Activity (Mus musculus [3]): Non-toxic; Activity (Mus musculus [4]): Active
